According to paper PMC6420351 (ACS chemical biology, 2019):
Blank lines part the entries; values can stand above or below the molecule they belong to.

Tests used:
RDH5 = molecular target: T1, RDH5 (Bos taurus, UniProt Q27979); experiment: 11-cis-retinol oxidation assay in RPE microsomes; type: biochemical; settings: bovine RPE microsomes preincubated with 10–50 μM
T1 sequence (Q27979 1-318): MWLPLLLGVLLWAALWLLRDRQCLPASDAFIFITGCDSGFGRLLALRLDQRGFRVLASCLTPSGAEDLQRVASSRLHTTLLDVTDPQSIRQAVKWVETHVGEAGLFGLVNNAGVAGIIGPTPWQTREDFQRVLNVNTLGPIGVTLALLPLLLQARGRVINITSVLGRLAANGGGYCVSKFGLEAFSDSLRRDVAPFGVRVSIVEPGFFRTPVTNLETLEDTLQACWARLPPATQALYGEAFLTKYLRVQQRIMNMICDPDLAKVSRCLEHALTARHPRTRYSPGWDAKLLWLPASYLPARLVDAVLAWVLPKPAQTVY
How it was run: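 Bovine RPE microsomes (~100 μg total protein) preincubated with 10–50 μM test compound (1:1 to 1:5 molar excess) in 20 mM Tris/HCl pH 8.0, 1% BSA, 20 μM NAD+. 11-cis-Retinol (10 μM) added; 30 °C, 10 min. Stopped with methanol containing 40 mM hydroxylamine, 15 min RT. Hexane extract run on normal-phase HPLC (isocratic 10% ethyl acetate/hexane), detected at 325 nm.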

rodents = settings: previous studies of wound healing, vasodilation, diabetes; cited from earlier work
cannabinoid receptor 2 = settings: cited from earlier work
CRBP1 [1] = molecular target: T2, CRBP1 (Homo sapiens, UniProt P09455); experiment: Fluorescence atROL-replacing; type: binding; settings: for binding to CRBP1: fluorescence titration of holo-CRBP1, 0–10 μM range for O-1918
T2 sequence (P09455 1-135): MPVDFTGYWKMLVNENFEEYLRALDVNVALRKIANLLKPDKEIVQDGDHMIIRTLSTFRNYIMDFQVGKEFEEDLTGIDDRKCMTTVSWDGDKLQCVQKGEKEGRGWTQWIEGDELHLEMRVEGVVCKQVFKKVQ

CRBP4 = molecular target: T3, CRBP4 (Homo sapiens, UniProt Q96R05); experiment: Co-crystallization / X-ray structure of CRBP4 with ligand; type: binding; settings: crystal structure PDB 6E6K
T3 sequence (Q96R05 1-134): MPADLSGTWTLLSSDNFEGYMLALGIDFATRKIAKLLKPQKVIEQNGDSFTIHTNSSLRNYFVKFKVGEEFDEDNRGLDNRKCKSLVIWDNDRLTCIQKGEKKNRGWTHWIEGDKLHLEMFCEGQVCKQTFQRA
How it was run: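 CRBP4 purified with a final 0–0.5 M NaCl gradient in 10 mM Tris/HCl pH 8.0, then concentrated to 6 mg mL−1. Protein preincubated with test compound. Crystallised in 0.2 M NaCl, 0.1 M BisTris pH 6.5, 25% PEG 3350 (w/v) by sitting-drop vapour diffusion at RT.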

[2] = test system: visual cycle retinoid flow; experiment: Visual chromophore regeneration after flash; type: in vivo, Balb/cJ mice; settings: 0.25 mg of compound 1.5 h prior to flash bleaching 75% of rhodopsin
How it was run: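 Dark-adapted (≥24 h) Balb/cJ mice given 0.25 mg test compound or DMSO 1.5 h before a flash bleaching 75% of rhodopsin. Kept dark, euthanised 1 min–8 h later; eyes frozen in liquid nitrogen. Under dim red light, eyes homogenised in 40 mM hydroxylamine in PBS/methanol (20 min RT), then hexane-extracted. Normal-phase HPLC (step ethyl acetate/hexane gradient) read at 325 and 360 nm, quantified against standards; n = 4, mean ± sd.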

CRBP3 = molecular target: T4, CRBP3 (Homo sapiens, UniProt P82980); experiment: Co-crystallization / X-ray structure of CRBP3 with ligand; type: binding; settings: crystal structure PDB 6E5W
T4 sequence (P82980 1-135): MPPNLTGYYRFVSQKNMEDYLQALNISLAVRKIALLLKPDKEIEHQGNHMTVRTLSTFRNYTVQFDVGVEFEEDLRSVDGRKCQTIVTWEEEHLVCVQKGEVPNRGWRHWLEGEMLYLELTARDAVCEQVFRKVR
How it was run: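 Apo-CRBP3 (8 mg mL−1) preincubated 15 min with 300 μM test compound. Drops made from 1 μL protein plus 1 μL 0.2 M sodium malonate pH 5.0, 20% PEG 3350 (w/v). Grown by sitting-drop vapour diffusion at RT.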

LRAT = molecular target: T5, LRAT (Bos taurus, UniProt Q9BGL2); experiment: Retinol esterification assay in RPE microsomes; type: biochemical; settings: bovine RPE microsomes preincubated with 10–50 μM
T5 sequence (Q9BGL2 1-230): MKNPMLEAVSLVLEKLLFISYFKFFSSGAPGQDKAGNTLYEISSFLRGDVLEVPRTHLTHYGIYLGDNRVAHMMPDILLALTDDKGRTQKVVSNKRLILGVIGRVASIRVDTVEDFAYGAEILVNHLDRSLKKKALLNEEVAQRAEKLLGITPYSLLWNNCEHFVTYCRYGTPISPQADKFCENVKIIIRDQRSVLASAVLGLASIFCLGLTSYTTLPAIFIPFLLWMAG
How it was run: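 UV-treated bovine RPE microsomes (~100 μg total protein) in 20 mM Tris/HCl pH 7.4, 1 mM DTT, 1% BSA. Test compound (10, 20 or 50 μM) added before atROL (final 10 μM). Initial rate taken after 5 min at RT, quenched with methanol, extracted with hexane. Normal-phase HPLC (isocratic 10% ethyl acetate/hexane, 325 nm). Retinyl esters quantified against synthetic standards.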

cannabinoid receptor 1 = settings: cited from earlier work
[3] = test system: light-induced retinal damage; experiment: Bright light-induced retinal degeneration; type: in vivo, Balb/cJ mice; settings: IP injection 1.5 h prior to light; OCT and histology a week later
[4] = Detection and quantification of abn-CBD in the ocular tissues; type: in vivo, Balb/cJ mice
How it was run: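 Balb/cJ mice (5–8 weeks, dark-adapted ≥24 h) given a single i.p. 15 mg kg−1 dose. At 1–15 h mice were anaesthetised with ketamine and PBS-perfused. Eyes homogenised in PBS/methanol with 100 pmol deuterated test-compound internal standard, then hexane-extracted, dried and redissolved in ethanol. Quantified by LC/MS on a C18 column (70–100% methanol/water over 10 min), positive-mode ESI ion trap.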

RPE65 = RPE65 (Bos taurus, UniProt Q28175); experiment: RPE65 isomerization activity assay in RPE microsomes; type: biochemical; settings: bovine RPE microsomes preincubated with 10–50 μM
Chain of RPE65 (Q28175 whole entry): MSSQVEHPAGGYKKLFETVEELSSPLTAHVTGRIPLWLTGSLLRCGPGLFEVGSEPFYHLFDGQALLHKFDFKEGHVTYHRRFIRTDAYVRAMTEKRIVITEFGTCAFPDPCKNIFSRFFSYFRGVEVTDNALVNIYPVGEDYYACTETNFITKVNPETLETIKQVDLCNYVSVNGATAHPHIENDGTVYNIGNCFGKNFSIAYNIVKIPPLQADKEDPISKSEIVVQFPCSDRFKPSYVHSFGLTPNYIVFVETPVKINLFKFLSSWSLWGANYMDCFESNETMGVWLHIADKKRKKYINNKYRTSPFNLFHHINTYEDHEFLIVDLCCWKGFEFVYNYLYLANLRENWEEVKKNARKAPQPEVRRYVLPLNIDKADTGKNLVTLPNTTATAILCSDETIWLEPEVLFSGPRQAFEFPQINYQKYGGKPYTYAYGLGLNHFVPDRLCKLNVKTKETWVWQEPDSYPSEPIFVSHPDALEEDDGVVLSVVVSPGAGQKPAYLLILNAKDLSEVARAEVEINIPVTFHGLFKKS
How it was run: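 UV-bleached bovine RPE microsomes were the RPE65 source, reacting in the presence of CRALBP. Microsomes preincubated with 10–50 μM test compound (1:1 to 1:5 molar excess). Reaction started with atROL (final 10 μM) and run at 30 °C for 30 min. Products extracted with hexane and analysed by normal-phase HPLC.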

CRBP2 = molecular target: T6, CRBP2 (Homo sapiens, UniProt P50120); experiment: Fluorescence-binding assay with CRBP2
T6 sequence (P50120 1-134): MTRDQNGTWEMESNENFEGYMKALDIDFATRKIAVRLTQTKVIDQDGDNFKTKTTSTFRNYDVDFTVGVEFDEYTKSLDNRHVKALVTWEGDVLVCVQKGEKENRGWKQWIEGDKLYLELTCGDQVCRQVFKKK

[5] = test system: recovery of visual sensitivity; experiment: Scotopic full-field ERG recovery after photobleach; type: in vivo, Balb/cJ mice; settings: 30 mg/kg; ERG 4 h after flash bleaching ~50% of visual pigment
CRBP1 [6] = settings: read-out: affinity for atROL; cited from earlier work

Compound: C=C(C)[C@@H]1CCC(C)=C[C@H]1c1c(O)cc(O)cc1CCCCC [abn-CBD, 4-[(1R,6R)-3-Methyl-6-prop-1-en-2-ylcyclohex-2-en-1-yl]-5-pentylbenzene-1,3-diol]
- effect on RDH5 enzymatic activity (RDH5): did not cause a measurable decline
- toxicity in rodents (rodents): did not report toxicity
- interaction with cannabinoid receptor 2 (cannabinoid receptor 2): does not interact
- Ki (CRBP1 [1]): ~67 nM
- binding to CRBP4 (CRBP4): bind abn-CBD similarly to CRBP1
- atROL level during chromophore regeneration [2]: transient accumulation of atROL
- rate of 11-cis-retinal regeneration [2]: noticeably slower
- rate of all-trans-retinal clearance vs control [2]: no differences
- binding to CRBP3 (CRBP3): bind abn-CBD similarly to CRBP1
- effect on LRAT enzymatic activity (LRAT): did not cause a measurable decline
- interaction with cannabinoid receptor 1 (cannabinoid receptor 1): does not interact
- protection against light-induced retinal damage [3]: largely protected against the light-induced retinal damage
- half-life ([4]; Balb/cJ, mouse, eye (PBS-perfused, homogenised), ip, 15 mg/kg): ~420 min
- time of maximum ocular level after the injection ([4]; single IP dose 15 mg kg^−1): 2 h
- maximum ocular level ([4]; single IP dose 15 mg kg^−1, PBS-perfused mouse eyes): 58 pmol/eye
- effect on RPE65 enzymatic activity (RPE65): did not cause a measurable decline
- interaction with CRBP2 (CRBP2): absence of interaction
- recovery of a-wave and b-wave amplitudes after light illumination [5]: slower

Compound: C=C(C)[C@@H]1CCC(C)=C[C@H]1c1c(C)cc(O)cc1O [abn-CBDO, 5-methyl-4-[(1R,6R)-3-methyl-6-prop-1-en-2-ylcyclohex-2-en-1-yl]benzene-1,3-diol]
- apparent affinity lowered compared with abn-CBD (CRBP1 [1]; fold change of Ki vs abn-CBD): 4.3 times

Compound: C=C(C)[C@@H]1CCC(C)=C[C@H]1c1c(OC)cc(C)cc1OC [O-1918, 1,3-dimethoxy-5-methyl-2-[(1R,6R)-3-methyl-6-prop-1-en-2-ylcyclohex-2-en-1-yl]benzene]
- binding to CRBP1 (CRBP1 [1]): abolished the meaningful binding

- Ki (CRBP1 [1]): ~34 nM
Compound: CC1=C(/C=C/C(C)=C/C=C/C(C)=C/CO)C(C)(C)CCC1 [atROL, all-trans-retinol]
- Kd (CRBP1 [6]): < 1 nM

Compound: C=C(C)[C@@H]1CCC(C)=CC1c1c(O)cc(C)cc1O (stereo partly drawn) [CBDO, 5-methyl-2-[(6R)-3-methyl-6-prop-1-en-2-ylcyclohex-2-en-1-yl]benzene-1,3-diol]
- Ki (CRBP1 [1]): ~1700 nM
- fold increase of the Ki value (CRBP1 [1]; further increase relative to abn-CBDO): 6.3 fold

Compound: C=C(C)[C@H]1CC=C(C)CC1 [limonene]
- binding to CRBP1 (CRBP1 [1]): did not observe limonene interacting
